# Source: PubChem BioAssay
# OX1R antag-1 = antagonists of human orexin 1 receptor; CHO/OX1R cells, Fluo-8 calcium fluorescence, orexin A; actives 0.43% (n = 330,000); inhibition, % at 5 µM;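 active means inhibition above its plate's threshold, mean inhibition of all tested compounds on the plate plus 3 SD, cut at about 37% in these data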
# Target sequence (O43613 whole entry, looked up): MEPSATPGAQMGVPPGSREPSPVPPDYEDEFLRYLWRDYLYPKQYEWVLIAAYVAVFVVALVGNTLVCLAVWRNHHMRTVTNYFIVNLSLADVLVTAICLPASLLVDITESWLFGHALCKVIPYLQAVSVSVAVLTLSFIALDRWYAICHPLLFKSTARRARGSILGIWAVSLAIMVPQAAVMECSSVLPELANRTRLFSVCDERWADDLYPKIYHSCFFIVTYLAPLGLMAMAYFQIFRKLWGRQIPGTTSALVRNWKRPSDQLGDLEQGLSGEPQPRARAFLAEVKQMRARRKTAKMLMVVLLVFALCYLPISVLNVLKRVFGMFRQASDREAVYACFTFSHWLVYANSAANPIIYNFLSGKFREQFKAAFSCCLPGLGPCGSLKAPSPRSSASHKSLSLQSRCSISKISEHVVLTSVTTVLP
# TAAR1 antagonist = human TAAR1 antagonism | AID 624466 | inhibition, % at 3 µM | Q96RJ0 | actives 1.5% (n = 360,000) | CHO RD-HGA16 TAAR1, Fluo-8 calcium fluorescence, antagonist;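 active means inhibition above a per-plate cutoff, the mean inhibition of test compounds on that plate plus 3 SD, cut at about 49% in these data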
#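 Test system: RD-HGA16 CHO cells with stable hTAAR1 and Gα16 / Probe or stimulus: EC80 β-phenethylamine stimulus / Times: seeding 17-24 h prior, 75-min 37 °C, 30-min RT dye loading / Detection: Fluo-8 calcium-sensitive fluorescence / Read-out basis: % inhibition scaled between DMSO and EC80 PEA controls / Repeats: singlicate, one well per test compound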
# TAAR1 ag = human TAAR1 agonism | CHO RD-HGA16 TAAR1, Fluo-8 calcium fluorescence; vehicle wells 0%, saturating PEA agonist 100% | actives 0.99% (n = 360,000) | AID 624467 | Q96RJ0 | activation, % at 3 µM;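 active means activation above the mean activation of all test compounds in the run plus 3 SD, cut at about 38% in these data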
#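 System: CHO RD-HGA16 cells carrying human TAAR1 plus Gα16; Incubation: 17-24 h seeding, 75 min 37 °C dye, 30 min RT; Measured by: Fluo-8 fluorescence, 5 s baseline then 140 s kinetic read; Control set: DMSO and PEA EC100; Replication: single well for each compound.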
# CHO parental Ca = signal in parental CHO cells, OX1R antagonist counter-screen; parental CHO-K1, ATP-induced calcium, Fluo-8 fluorescence; inhibition, % at 5.6 µM; actives 0.63% (n = 330,000);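 active means inhibition above that plate's mean sample inhibition plus 3 SD, cut at about 26% in these data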
#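 material = parental CHO cells | also added = ATP as calcium-mobilizing challenge | dosing = single point at 5.6 µM | detection = intracellular calcium via Fluo-8 no-wash fluorescent dye | read-out = % inhibition | benchmarks = low control ATP plus DMSO, high control DMSO only | repeats = one well per compound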
# GalR3 antag = antagonists of human GalR3 | HEK293 GalR3-CNG cAMP membrane potential fluorescence; galR3 body fused to GalR1 C-terminus | actives 0.44% (n = 360,000) | inhibition, % at 3 µM | O60755 | AID 651719;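 active means inhibition above the screen-wide average plus 3 SD, cut at about 13% in these data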;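 further: forskolin and galanin both at EC90 stimulate the cells; cAMP rise reported by CNG channel membrane potential dye signal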
# OX1R antag-2 = antagonists of human orexin 1 receptor (OX1R). OX1R-expressing cells, FRET antagonist read-out. actives 1.8% (n = 330,000). inhibition, % at 6.6 µM. O43613. AID 485270; in the data active means inhibition mostly above about 38%, no sharp cut-off; inactive means mostly below about 40%
# OX1R HTRF conf = OX1R (human) antagonism, HTRF confirmed. shares compounds with OX1R antag-2. OX1R-expressing cells, HTRF antagonist assay. inhibition, % at 6.6 µM. actives 49% (n = 1,800); in the data active means inhibition above about 55%;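 further: CHO cells expressing OX1R stimulated with orexin A at about EC80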
# CHO-K1 HTRF cnt = counter-screen for OX1R antagonists: effect in parental CHO-K1 cells. HTRF counterscreen. inhibition, % at 6.6 µM. shares compounds with OX1R antag-2. actives 48% (n = 1,800); in the data active means inhibition above about 17%
# Hits are given with their value; 0 = inactive; - = no result shown. In the library only some 4.3% were active in any assay of this set; here they are far more common.
SMILES,OX1R antag-1,TAAR1 antagonist,TAAR1 ag,CHO parental Ca,GalR3 antag,OX1R antag-2,OX1R HTRF conf,CHO-K1 HTRF cnt
COc1ccc(NC(=O)c2cc(S(=O)(=O)N3CCc4ccccc43)cn2C)cc1OC,0,0,0,0,-,0,-,-
COc1ccc(C(=O)NC2CCN(CC(=O)N3CCCCC3)CC2)cc1,0,0,0,0,0,0,-,-
Cc1ccc(S(=O)(=O)/C(C#N)=C/c2c(Oc3ccc(Cl)cc3)nc3c(C)cccn3c2=O)cc1,0,-,-,0,-,0,-,-
Cc1ccccc1Cn1nc(C)c(NC(=O)c2noc3c2CC(C(C)(C)C)CC3)c1C (stereo not drawn),0,0,0,0,0,0,-,-
CCCC(=O)OCCNc1cc(SCCC(=O)OC)c2nonc2c1[N+](=O)[O-],0,0,0,0,0,120,64,79
O=C1Nc2ccccc2/C1=N\N=C\c1ccc(O)c(O)c1,0,0,0,0,0,0,-,-
O=C(CN1C(=O)c2cccc3cccc(c23)C1=O)N1CCOCC1,0,0,0,0,0,104,0,87
O=[N+]([O-])c1ccc(N/N=C2\CC3CC=CC23)c([N+](=O)[O-])c1 (stereo not drawn),0,0,0,0,0,82,0,19
Cc1onc(-c2ccccc2)c1C(=O)OCC(=O)Nc1ccc(OC(F)(F)F)cc1,0,0,0,0,0,0,-,-
CCOC(=O)C(C)/C(C)=N\Nc1ccc([N+](=O)[O-])cc1[N+](=O)[O-] (stereo not drawn),0,0,0,0,0,85.4,0,19.2
Cc1ccc(CNS(=O)(=O)c2cc3c(cc2C)NC(=O)CO3)cc1,0,0,0,0,-,0,-,-
CC1CCCCC1NC(=O)CN(C)S(=O)(=O)c1cccc2nsnc12 (stereo not drawn),0,0,0,0,0,83.9,0,24.4
CCOc1ccc2c(c1)S/C(=C\c1cccs1)C(=O)N2,0,0,0,0,0,80.7,71.8,0
Cc1ccc(-c2nnc(SCC(=O)N/N=C/c3ccccc3C(=O)O)n2-c2ccc(Cl)cc2)cc1,0,0,0,0,0,0,-,-
Cn1c2ccc(F)cc2c2nc3ccccc3nc21,0,0,0,0,0,86.9,91.3,0
CC12CCC(c3c(C(=O)Nc4nccs4)nn(-c4ccccc4)c31)C2(C)C (stereo not drawn),0,0,0,0,0,0,-,-
O=C(NCc1ccccc1C(F)(F)F)c1cccc2c1C(=O)c1ccc(N3CCC(N4CCCCC4)CC3)cc1S2(=O)=O,-,0,0,-,0,-,-,-
Cc1cc(C)n2[nH]c(=O)c(N=Nc3cccc(Cl)c3)c2n1,0,0,0,0,0,0,-,-
O=c1nc(-c2ccccc2)cn[nH]1,0,0,0,0,0,148.3,0,36.8
O=C(NCC(c1cccs1)N1CCOCC1)c1cc([N+](=O)[O-])cc([N+](=O)[O-])c1 (stereo not drawn),0,0,0,0,0,112,0,58
CCOc1ccc(/C=C/C(O)=C2/C(=O)N(C)C3(C)CC2c2ccccc2O3)cc1OC (stereo not drawn),0,0,0,0,0,0,-,-
COc1ccc(OCC(=O)c2c(O)c3ccccc3oc2=O)cc1,0,-,-,0,-,0,-,-
Cc1ncc(C(O)c2ccc(N(C)C)cc2)n1Cc1ccccc1 (stereo not drawn),-,0,0,-,0,-,-,-
COc1ccc(OC)c(Nc2nc(N)nc(-c3cc4ccccc4o3)n2)c1,0,0,0,0,0,80.0,0,0
N/C(=N\OC(=O)c1ccc(Cl)c([N+](=O)[O-])c1)c1ccccn1,0,0,0,0,0,114,0,58
COC(=O)C1(C(=O)OC)c2ccccc2N(S(=O)(=O)c2ccc(C)cc2)C1CC(C)=O (stereo not drawn),-,0,0,-,0,-,-,-
Nc1[nH]c(C(=O)c2ccccc2)c(-c2ccc3ccccc3c2)c1C(=O)NCc1ccc(-c2ccccc2)cc1,-,0,0,-,0,-,-,-
COc1ccccc1N(CC(O)Cn1c2ccccc2c2ccccc21)S(=O)(=O)c1ccccc1 (stereo not drawn),0,0,0,0,0,0,-,-
O=S1(=O)CC(N2CCN(c3ccccn3)CC2)CN1C1CCCCC1 (stereo not drawn),-,0,0,-,0,-,-,-
Cc1ccccc1Nc1nc(N)nc(COC(=O)c2ccc3c(c2)OCCO3)n1,-,0,0,-,0,-,-,-
